A word on the IC50: it is the concentration at which inhibition is half-maximal.

This passage reports IC50 and selectivity ratio results from ChEMBL document CHEMBL4118256, “Second Generation of Mannich Base-Type Derivatives with in Vivo Activity against Trypanosoma cruzi” (J Med Chem, 2018).

The subject of data set [1] is Trypanosoma cruzi. Nature of the data set: Trypanocidal activity against Trypanosoma cruzi IRHOD/CO/2008/SN3 DTU 1 trypamastigotes derived from infected Balb/c albino mouse after 24 hrs by resazurin dye based assay. The data set is classed as functional, organism-based. Particulars: IRHOD/CO/2008/SN3 DTU 1, 24 h. The essentials:
(§1)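 Bloodstream trypomastigotes taken from mice at peak parasitaemia were seeded at 2×10^6 mL^-1 in RPMI with 10% FBS. Compounds were added at 50–0.2 µM and incubated 24 h at 37 °C, 5% CO2, then with resazurin for 4 h. SDS was added and absorbance read at 570/600 nm. IC50 was fitted; triplicate, four separate determinations.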
A general note: The colour change of resazurin is a common sign of viable cells or microbes.

Data set [2] is described as follows: Selectivity index, ratio of IC50 for African green monkey Vero cells to IC50 for Trypanosoma cruzi IRHOD/CO/2008/SN3 DTU 1 amastigotes infected in African green monkey Vero cells. In kind it is toxicity. Particulars: read-out: Ratio IC50. A digest of the protocol:
(§2)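 SI is Vero IC50 divided by the IC50 for the stated parasite form. For Vero cytotoxicity, cells were seeded at 1.25×10^4 mL^-1 with compounds at 1000–1 µM, incubated 48 h, then given resazurin for a further 24 h (72 h total), with absorbance read at 570/600 nm. Triplicate, four determinations.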

The nature of data set [3]: Selectivity index, ratio of IC50 for African green monkey Vero cells to IC50 for Trypanosoma cruzi MHOM/Pe/2011/Arequipa DTU 5 epimastigotes. The data set is classed as toxicity. To be noted: read-out: Ratio IC50. A digest of the protocol: as §2
A short description of data set [4]: Selectivity index, ratio of IC50 for African green monkey Vero cells to IC50 for Trypanosoma cruzi IRHOD/CO/2008/SN3 DTU 1 trypamastigotes derived from infected Balb/c albino mouse. In kind it is toxicity. To be noted: read-out: Ratio IC50. A digest of the protocol:
as §2

A short description of data set [5]: Selectivity index, ratio of IC50 for African green monkey Vero cells to IC50 for Trypanosoma cruzi TINF/CH/1956/Tulahuen DTU 6 epimastigotes. The data set is classed as toxicity. Particulars: read-out: Ratio IC50. The essentials:
as §2

For data set [6], the system named is Trypanosoma cruzi. The experiment in a line: Trypanocidal activity against Trypanosoma cruzi TINF/CH/1956/Tulahuen DTU 6 epimastigotes after 48 hrs by resazurin dye based assay. The data set is classed as functional, organism-based. Particulars: TINF/CH/1956/Tulahuen DTU 6, 48 h. A digest of the protocol:
(§3)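 Exponential-phase epimastigotes were seeded at 5×10^5 mL^-1 with compounds at 100–0.2 µM (DMSO 0.01% v/v) at 28 °C. After 48 h, resazurin was added for another 24 h. SDS was then added and absorbance read at 570 and 600 nm.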

The subject of another data set is Vero. Nature of the data set: Cytotoxicity against African green monkey Vero cells assessed as reduction in cell viability after 72 hrs by resazurin dye based assay. To be noted: Chlorocebus sabaeus. The essentials:
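Vero monkey kidney cells grown at 37 °C, 5 % CO2, in RPMI with 10 % heat-inactivated FBS. Seeded at 1.25 × 10^4 mL-1 with compound at 1000 to 1 µM (DMSO 0.01 % v/v). After 48 h, resazurin added for a further 24 h, then SDS. Absorbance read at 570/600 nm. IC50 from triplicates in four separate determinations.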

Data set [7] concerns Trypanosoma cruzi. Nature of the data set: Trypanocidal activity against Trypanosoma cruzi MHOM/Pe/2011/Arequipa DTU 5 epimastigotes after 48 hrs by resazurin dye based assay. To be noted: MHOM/Pe/2011/Arequipa DTU 5, 48 h. The data set is classed as functional, organism-based. The essentials: as §3
For data set [8], the system named is Trypanosoma cruzi. Nature of the data set: Trypanocidal activity against Trypanosoma cruzi IRHOD/CO/2008/SN3 DTU 1 epimastigotes after 48 hrs by resazurin dye based assay. In kind it is functional, organism-based. Particulars: IRHOD/CO/2008/SN3 DTU 1, 48 h. The essentials:
as §3

Data set [9] concerns Trypanosoma cruzi. Nature of the data set: Trypanocidal activity against Trypanosoma cruzi IRHOD/CO/2008/SN3 DTU 1 amastigotes infected in African green monkey Vero cells after 72 hrs by Giemsa-staining based microscopic assay. The data set is classed as functional, organism-based. To be noted: IRHOD/CO/2008/SN3 DTU 1, Vero. The essentials: (§4)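 Vero cells were seeded at 1×10^4/well on coverslips. After 24 h they were infected with culture-derived trypomastigotes (MOI 1:10, 24 h), then washed. Compounds were added at 100–0.2 µM (DMSO 0.01% v/v) for 72 h at 37 °C, 5% CO2. Slides were methanol-fixed and Giemsa-stained; amastigotes and infected cells were counted over 500 host cells. IC50 was derived by curve fitting; triplicate wells, four separate determinations.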

Data set [10] is described as follows: Selectivity index, ratio of IC50 for African green monkey Vero cells to IC50 for Trypanosoma cruzi IRHOD/CO/2008/SN3 DTU 1 epimastigotes. In kind it is toxicity. To be noted: read-out: Ratio IC50. The essentials:
as §2

In data set [11] the test system is Trypanosoma cruzi. Nature of the data set: Trypanocidal activity against Trypanosoma cruzi MHOM/Pe/2011/Arequipa DTU 5 trypamastigotes derived from infected Balb/c albino mouse after 24 hrs by resazurin dye based assay. In kind it is functional, organism-based. To be noted: MHOM/Pe/2011/Arequipa DTU 5, 24 h. The essentials:
as §1

Data set [12] in a line: Selectivity index, ratio of IC50 for African green monkey Vero cells to IC50 for Trypanosoma cruzi MHOM/Pe/2011/Arequipa DTU 5 amastigotes infected in African green monkey Vero cells. The data set is classed as toxicity. Particulars: read-out: Ratio IC50. A digest of the protocol: as §2
A short description of data set [13]: Selectivity index, ratio of IC50 for African green monkey Vero cells to IC50 for Trypanosoma cruzi MHOM/Pe/2011/Arequipa DTU 5 trypamastigotes derived from infected Balb/c albino mouse. The data set is classed as toxicity. To be noted: read-out: Ratio IC50. The essentials:
as §2

For data set [14], the system named is Trypanosoma cruzi. The experiment in a line: Trypanocidal activity against Trypanosoma cruzi MHOM/Pe/2011/Arequipa DTU 5 amastigotes infected in African green monkey Vero cells after 72 hrs by Giemsa-staining based microscopic assay. The data set is classed as functional, organism-based. Particulars: MHOM/Pe/2011/Arequipa DTU 5, Vero. The essentials: as §4

Data set [15] can be described thus: Selectivity index, ratio of IC50 for African green monkey Vero cells to IC50 for Trypanosoma cruzi TINF/CH/1956/Tulahuen DTU 6 trypamastigotes derived from infected Balb/c albino mouse. The data set is classed as toxicity. To be noted: read-out: Ratio IC50. A digest of the protocol:
as §2

Data set [16] deals with Trypanosoma cruzi. Nature of the data set: Trypanocidal activity against Trypanosoma cruzi TINF/CH/1956/Tulahuen DTU 6 trypamastigotes derived from infected Balb/c albino mouse after 24 hrs by resazurin dye based assay. In kind it is functional, organism-based. Particulars: TINF/CH/1956/Tulahuen DTU 6, 24 h. The essentials: as §1
The nature of data set [17]: Selectivity index, ratio of IC50 for African green monkey Vero cells to IC50 for Trypanosoma cruzi TINF/CH/1956/Tulahuen DTU 6 amastigotes infected in African green monkey Vero cells. Particulars: read-out: Ratio IC50. The data set is classed as toxicity. The essentials: as §2
The subject of data set [18] is Trypanosoma cruzi. The experiment in a line: Trypanocidal activity against Trypanosoma cruzi TINF/CH/1956/Tulahuen DTU 6 amastigotes infected in African green monkey Vero cells after 72 hrs by Giemsa-staining based microscopic assay. The data set is classed as functional, organism-based. Particulars: TINF/CH/1956/Tulahuen DTU 6, Vero. A digest of the protocol: as §4

With `Cc1ccc(C(=O)CCN2CCN(c3ccc([N+](=O)[O-])cc3)CC2)cc1`, the IC50 in the data set with Trypanosoma cruzi [1] was 25.3 µM; with Trypanosoma cruzi [6], 46.2 µM; in the data set on Vero, 235 µM; with Trypanosoma cruzi [7], 28.4 µM; with Trypanosoma cruzi [8] it was 18.2 µM; in the data set with Trypanosoma cruzi [9], 24 µM. For the same molecule, the selectivity ratio in data set [2] worked out at 9.8; in data set [3] it was 8.3; in [4], 9.3; in data set [5], 5.1; in data set [10], 12.9.
For `O=C(CCN1CCN(c2ccc(F)cc2)CC1)c1ccc(F)c(F)c1`, the IC50 was 42.2 µM in the data set on Trypanosoma cruzi [1]; 31.6 µM in the data set on Trypanosoma cruzi [11]; 65.5 µM in the data set with Trypanosoma cruzi [6]; 385 µM in the data set with Vero; 21.4 µM with Trypanosoma cruzi [7]; 37.6 µM in the data set on Trypanosoma cruzi [8]. Further, the IC50 in the data set with Trypanosoma cruzi [14] stood at 28.3 µM; in the data set on Trypanosoma cruzi [9], 51.1 µM. For the same molecule, the selectivity ratio in data set [2] was 7.5; in data set [3], 18; in [4] it was 9.1; in data set [12], 13.6; in data set [5], 5.9; in [13] it was 12.2. Further, in [10], the selectivity ratio was 10.3.
For the molecule `O=C(CCN1CCN(c2ccc([N+](=O)[O-])cc2)CC1)c1ccc(F)c(Br)c1`, the selectivity ratio in data set [15] is 8; in [3], 7; in data set [17], 6.6; in data set [5], 13.4; in data set [10], 6.8. Besides, the half-maximal inhibitory concentration (IC50) with Trypanosoma cruzi [16] is 32.1 µM; with Trypanosoma cruzi [18], 38.7 µM; in the data set on Trypanosoma cruzi [6] it was 19.1 µM; in the data set with Vero, 256 µM; in the data set on Trypanosoma cruzi [7] it was 36.5 µM; in the data set on Trypanosoma cruzi [8] it was 37.5 µM.
